Test results reported in ChEMBL document CHEMBL5696444 (Nat Commun, 2017).

Columns and labels:
[1] = biological target: Tyrosine-protein kinase receptor UFO (Homo sapiens) (UniProt P30530); assay: Inhibition of AXL (unknown origin) at 100 nM in the presence of ATP by Kinome scan method relative to control
[2] = biological target: Casein kinase I isoform alpha (Homo sapiens) (UniProt P48729); assay: Inhibition of CSNK1A1 (unknown origin) at 1000 nM in the presence of ATP by Kinome scan method relative to control
[3] = biological target: Dual specificity protein kinase CLK1 (Homo sapiens) (UniProt P49759); assay: Inhibition of CLK (unknown origin) in human 184-hTERT cells assessed as induction in alternative splicing effect in S6K skipped exon /canonical form incubated for 6 hrs by RT-PCR analysis; format: cell-based; conditions: dose 0.2-5 µM
Dual specificity protein kinase CLK1 (Homo sapiens), sequence (P49759 whole entry, looked up, canonical isoform): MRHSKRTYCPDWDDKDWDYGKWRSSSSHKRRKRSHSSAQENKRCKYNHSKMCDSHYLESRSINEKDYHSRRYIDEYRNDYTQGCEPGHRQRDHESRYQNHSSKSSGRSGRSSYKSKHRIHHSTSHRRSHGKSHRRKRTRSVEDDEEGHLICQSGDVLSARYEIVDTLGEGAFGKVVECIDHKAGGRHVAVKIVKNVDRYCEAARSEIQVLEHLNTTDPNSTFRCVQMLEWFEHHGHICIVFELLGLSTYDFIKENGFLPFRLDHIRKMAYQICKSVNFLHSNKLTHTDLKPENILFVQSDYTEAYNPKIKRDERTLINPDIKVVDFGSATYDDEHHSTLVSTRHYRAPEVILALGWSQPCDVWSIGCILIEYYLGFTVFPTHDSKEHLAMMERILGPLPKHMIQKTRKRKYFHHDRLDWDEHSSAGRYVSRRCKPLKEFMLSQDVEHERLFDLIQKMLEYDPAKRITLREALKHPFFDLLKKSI
Outline: (§1)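 Cells exposed to graded T3 concentrations for 6 h (chosen to avoid cytotoxicity), with a DMSO vehicle control. Total RNA was reverse-transcribed with oligo-dT primers. Targeted splice or conjoined-gene products were quantified by real-time qPCR or by targeted next-generation sequencing. Conjoined-gene isoform expression was normalized to a sequenced housekeeping gene.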

[4] = biological target: Inhibitor of nuclear factor kappa-B kinase subunit beta (Homo sapiens) (UniProt O14920); assay: Inhibition of IKBKB (unknown origin) at 1000 nM in the presence of ATP by Kinome scan method relative to control
Inhibitor of nuclear factor kappa-B kinase subunit beta (Homo sapiens), sequence (O14920 whole entry): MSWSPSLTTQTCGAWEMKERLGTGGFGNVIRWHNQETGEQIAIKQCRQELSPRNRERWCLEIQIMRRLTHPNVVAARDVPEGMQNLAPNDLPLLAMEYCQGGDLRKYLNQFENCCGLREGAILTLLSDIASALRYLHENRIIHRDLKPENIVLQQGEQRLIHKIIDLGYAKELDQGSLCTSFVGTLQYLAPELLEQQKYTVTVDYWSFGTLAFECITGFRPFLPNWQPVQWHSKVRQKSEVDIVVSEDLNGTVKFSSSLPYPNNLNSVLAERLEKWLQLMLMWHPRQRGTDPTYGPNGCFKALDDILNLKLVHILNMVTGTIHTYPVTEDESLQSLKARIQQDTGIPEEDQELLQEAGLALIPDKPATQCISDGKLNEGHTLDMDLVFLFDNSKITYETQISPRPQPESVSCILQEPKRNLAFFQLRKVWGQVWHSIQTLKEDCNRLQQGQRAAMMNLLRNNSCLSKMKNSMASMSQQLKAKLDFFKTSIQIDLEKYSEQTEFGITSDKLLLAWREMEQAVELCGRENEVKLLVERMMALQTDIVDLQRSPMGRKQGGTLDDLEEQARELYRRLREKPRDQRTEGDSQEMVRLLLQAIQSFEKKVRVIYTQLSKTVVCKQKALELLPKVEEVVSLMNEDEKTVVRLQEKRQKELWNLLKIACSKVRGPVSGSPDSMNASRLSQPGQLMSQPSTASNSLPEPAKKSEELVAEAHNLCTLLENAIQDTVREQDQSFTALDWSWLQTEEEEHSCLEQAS

[5] = system: HCT-116; assay: Induction of apoptosis in human HCT-116 cells assessed as necrosis cells at 10 uM incubated for > 6 hrs by annexin V/PI staining based analysis (Rvb=0.55%); format: functional
[6] = system: HCT-116; assay: Induction of cell cycle arrest in human HCT-116 cells assessed as S phase at 1 uM incubated for 24 hrs by flow cytometry analysis (Rvb=46.4%); format: functional
[7] = system: HCT-116; assay: Induction of cell cycle arrest in human HCT-116 cells assessed as sub G0/G1 phase at 10 uM incubated for 6 hrs by flow cytometry analysis (Rvb=1.6%); format: functional
[8] = biological target: Ribosomal protein S6 kinase beta-1 (Homo sapiens) (UniProt P23443); assay: Inhibition of RPS6KB1 (unknown origin) at 100 nM in the presence of ATP by Kinome scan method relative to control
[9] = biological target: Serine/threonine-protein kinase pim-1 (Homo sapiens) (UniProt P11309); assay: Inhibition of PIM1 (unknown origin) at 100 nM in the presence of ATP by Kinome scan method relative to control
Serine/threonine-protein kinase pim-1 (Homo sapiens), sequence (P11309 whole entry, looked up): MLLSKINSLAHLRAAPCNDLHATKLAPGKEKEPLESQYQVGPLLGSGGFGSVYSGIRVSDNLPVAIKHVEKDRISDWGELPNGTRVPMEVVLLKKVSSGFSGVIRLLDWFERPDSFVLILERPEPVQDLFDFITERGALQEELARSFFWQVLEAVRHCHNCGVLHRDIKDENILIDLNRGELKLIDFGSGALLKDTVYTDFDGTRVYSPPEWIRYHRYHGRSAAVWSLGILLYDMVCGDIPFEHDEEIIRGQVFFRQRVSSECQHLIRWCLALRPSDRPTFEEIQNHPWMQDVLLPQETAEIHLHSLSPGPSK

[10] = system: HCT-116; assay: Induction of cell cycle arrest in human HCT-116 cells assessed as sub G0/G1 phase at 1 uM incubated for 6 hrs by flow cytometry analysis (Rvb=1.6%); format: functional
[11] = biological target: Ephrin type-A receptor 1 (Homo sapiens) (UniProt P21709); assay: Inhibition of EPHA1 (unknown origin) at 100 nM in the presence of ATP by Kinome scan method relative to control
Ephrin type-A receptor 1 (Homo sapiens), sequence (P21709 whole entry): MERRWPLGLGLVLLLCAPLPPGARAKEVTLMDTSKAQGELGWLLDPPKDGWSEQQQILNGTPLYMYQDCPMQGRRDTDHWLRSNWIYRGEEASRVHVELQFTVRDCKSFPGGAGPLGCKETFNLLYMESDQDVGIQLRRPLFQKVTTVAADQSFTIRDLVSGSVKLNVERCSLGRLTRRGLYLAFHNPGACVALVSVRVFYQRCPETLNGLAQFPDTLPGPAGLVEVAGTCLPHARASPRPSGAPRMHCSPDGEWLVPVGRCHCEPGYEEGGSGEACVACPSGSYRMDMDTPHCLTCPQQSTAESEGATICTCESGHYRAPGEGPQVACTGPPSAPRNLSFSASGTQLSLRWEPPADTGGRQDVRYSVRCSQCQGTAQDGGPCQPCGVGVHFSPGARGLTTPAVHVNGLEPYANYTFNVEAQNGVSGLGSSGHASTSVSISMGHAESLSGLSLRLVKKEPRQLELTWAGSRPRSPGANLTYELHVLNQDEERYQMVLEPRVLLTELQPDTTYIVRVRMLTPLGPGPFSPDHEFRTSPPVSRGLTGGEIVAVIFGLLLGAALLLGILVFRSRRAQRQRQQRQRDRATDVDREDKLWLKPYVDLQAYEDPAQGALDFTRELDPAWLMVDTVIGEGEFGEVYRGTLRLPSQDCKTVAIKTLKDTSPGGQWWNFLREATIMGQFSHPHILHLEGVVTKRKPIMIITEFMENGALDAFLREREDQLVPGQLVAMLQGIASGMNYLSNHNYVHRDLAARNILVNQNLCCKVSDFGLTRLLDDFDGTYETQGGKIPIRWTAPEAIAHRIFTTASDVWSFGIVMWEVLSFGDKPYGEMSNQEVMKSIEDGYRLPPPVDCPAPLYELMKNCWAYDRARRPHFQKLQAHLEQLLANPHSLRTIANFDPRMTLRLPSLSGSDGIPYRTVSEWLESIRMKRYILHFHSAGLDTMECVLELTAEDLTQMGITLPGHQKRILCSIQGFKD

[12] = biological target: Glycogen synthase kinase-3 beta (Homo sapiens) (UniProt P49841); assay: Inhibition of GSK3B (unknown origin) at 100 nM in the presence of ATP by Kinome scan method relative to control
[13] = biological target: Mitogen-activated protein kinase 14 (Homo sapiens) (UniProt Q16539); assay: Inhibition of MAPK14 (unknown origin) at 1000 nM in the presence of ATP by Kinome scan method relative to control
Mitogen-activated protein kinase 14 (Homo sapiens), sequence (Q16539 whole entry): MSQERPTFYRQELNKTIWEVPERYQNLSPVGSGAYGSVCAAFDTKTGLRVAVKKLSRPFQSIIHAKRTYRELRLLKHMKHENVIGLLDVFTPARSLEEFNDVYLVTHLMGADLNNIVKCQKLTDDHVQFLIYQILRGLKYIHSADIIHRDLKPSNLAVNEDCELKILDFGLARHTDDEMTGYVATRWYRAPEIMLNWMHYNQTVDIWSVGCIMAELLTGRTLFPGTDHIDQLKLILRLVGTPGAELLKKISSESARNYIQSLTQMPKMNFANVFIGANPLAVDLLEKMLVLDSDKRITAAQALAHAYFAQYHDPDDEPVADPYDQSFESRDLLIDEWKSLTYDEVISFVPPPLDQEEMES

[14] = biological target: Mitogen-activated protein kinase 8 (Homo sapiens) (UniProt P45983); assay: Inhibition of MAPK8 (unknown origin) at 1000 nM in the presence of ATP by Kinome scan method relative to control
Mitogen-activated protein kinase 8 (Homo sapiens), sequence (P45983 whole entry): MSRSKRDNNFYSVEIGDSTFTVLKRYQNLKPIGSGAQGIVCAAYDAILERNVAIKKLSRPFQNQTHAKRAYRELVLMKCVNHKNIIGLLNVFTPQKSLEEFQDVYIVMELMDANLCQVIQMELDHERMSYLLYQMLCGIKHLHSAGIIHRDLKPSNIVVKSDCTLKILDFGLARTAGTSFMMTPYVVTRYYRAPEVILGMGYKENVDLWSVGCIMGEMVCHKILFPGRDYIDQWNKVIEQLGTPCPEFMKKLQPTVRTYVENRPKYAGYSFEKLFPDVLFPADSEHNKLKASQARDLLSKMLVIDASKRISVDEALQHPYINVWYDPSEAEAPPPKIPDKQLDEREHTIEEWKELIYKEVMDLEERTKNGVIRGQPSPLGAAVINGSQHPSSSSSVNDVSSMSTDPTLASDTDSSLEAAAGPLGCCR

[15] = biological target: RAC-alpha serine/threonine-protein kinase (Homo sapiens) (UniProt P31749); assay: Inhibition of AKT1 (unknown origin) at 100 nM in the presence of ATP by Kinome scan method relative to control
[16] = biological target: Dual specificity protein kinase CLK1 (Homo sapiens) (UniProt P49759); assay: Inhibition of CLK (unknown origin) in human HCT-116 cells assessed as induction in alternative splicing effect in RBM25-PSEN1 level incubated for 6 hrs by RT-PCR analysis; format: cell-based; conditions: dose 0.2-5 µM; outline: as §1
[17] = system: HCT-116; assay: Induction of cell cycle arrest in human HCT-116 cells assessed as sub G0/G1 phase at 0.1 uM incubated for 24 hrs by flow cytometry analysis (Rvb=2.5%); format: functional
[18] = biological target: Cyclin-dependent kinase 1/cyclin B1 (Homo sapiens) (UniProt P06493+P14635); assay: Inhibition of CDK1/cyclin B (unknown origin) at 100 nM in the presence of ATP by Kinome scan method relative to control; format: protein-complex assay
Cyclin-dependent kinase 1/cyclin B1 (Homo sapiens), sequence (P06493 whole entry, looked up): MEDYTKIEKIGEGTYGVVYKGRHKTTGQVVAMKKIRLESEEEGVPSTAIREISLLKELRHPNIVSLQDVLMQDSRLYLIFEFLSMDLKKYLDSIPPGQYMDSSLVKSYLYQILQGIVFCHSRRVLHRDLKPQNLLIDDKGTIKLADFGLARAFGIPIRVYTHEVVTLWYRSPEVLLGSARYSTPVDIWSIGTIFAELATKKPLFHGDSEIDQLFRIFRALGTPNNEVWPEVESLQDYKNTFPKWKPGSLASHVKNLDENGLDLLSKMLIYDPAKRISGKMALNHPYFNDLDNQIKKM
Cyclin-dependent kinase 1/cyclin B1 (Homo sapiens), sequence (P14635 whole entry, looked up): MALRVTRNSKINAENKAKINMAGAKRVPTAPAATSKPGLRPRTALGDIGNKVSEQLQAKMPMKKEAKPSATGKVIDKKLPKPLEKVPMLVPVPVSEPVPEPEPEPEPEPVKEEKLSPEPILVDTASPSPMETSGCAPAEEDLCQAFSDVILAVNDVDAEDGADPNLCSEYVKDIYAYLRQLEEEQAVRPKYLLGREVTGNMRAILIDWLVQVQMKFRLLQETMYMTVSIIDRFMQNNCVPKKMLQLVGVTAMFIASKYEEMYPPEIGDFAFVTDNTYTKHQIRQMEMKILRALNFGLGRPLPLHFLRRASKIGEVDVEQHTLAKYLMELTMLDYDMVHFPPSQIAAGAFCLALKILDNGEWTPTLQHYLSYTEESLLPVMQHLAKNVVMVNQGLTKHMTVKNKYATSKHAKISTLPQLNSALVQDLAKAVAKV

[19] = system: HCT-116; assay: Induction of cell cycle arrest in human HCT-116 cells assessed as S phase at 5 uM incubated for 24 hrs by flow cytometry analysis (Rvb=46.4%); format: functional
[20] = biological target: Casein kinase I isoform delta (Homo sapiens) (UniProt P48730); assay: Inhibition of CSNK1D (unknown origin) at 100 nM in the presence of ATP by Kinome scan method relative to control
[21] = biological target: Dual specificity protein kinase CLK1 (Homo sapiens) (UniProt P49759); assay: Inhibition of CLK (unknown origin) in human 184-hTERT cells assessed as induction in alternative splicing effect in RBM25-PSEN1 level incubated for 6 hrs by RT-PCR analysis; format: cell-based; conditions: dose 0.2-5 µM; outline: as §1
[22] = system: HCT-116; assay: Induction of cell cycle arrest in human HCT-116 cells assessed as G0/G1 phase at 0.1 uM incubated for 6 hrs by flow cytometry analysis (Rvb=35.0%); format: functional
[23] = system: HCT-116; assay: Induction of apoptosis in human HCT-116 cells assessed as early apoptosis at 0.1 uM incubated for > 6 hrs by annexin V/PI staining based analysis (Rvb=3.29%); format: functional
[24] = biological target: Mitogen-activated protein kinase 11 (Homo sapiens) (UniProt Q15759); assay: Inhibition of MAPK11 (unknown origin) at 100 nM in the presence of ATP by Kinome scan method relative to control
[25] = system: HCT-116; assay: Induction of apoptosis in human HCT-116 cells assessed as necrosis cells at 0.5 uM incubated for > 6 hrs by annexin V/PI staining based analysis (Rvb=0.55%); format: functional
[26] = system: HCT-116; assay: Induction of cell cycle arrest in human HCT-116 cells assessed as G2/M phase at 0.5 uM incubated for 6 hrs by flow cytometry analysis (Rvb=25.8%); format: functional
[27] = biological target: Dual specificity protein kinase CLK1 (Homo sapiens) (UniProt P49759); assay: Inhibition of CLK (unknown origin) in human HCT-116 cells assessed as induction in alternative splicing effect in S6K skipped exon /canonical form incubated for 6 hrs by RT-PCR analysis; format: cell-based; conditions: dose 0.2-5 µM; outline: as §1
[28] = biological target: Mitogen-activated protein kinase 14 (Homo sapiens) (UniProt Q16539); assay: Inhibition of MAPK14 (unknown origin) at 100 nM in the presence of ATP by Kinome scan method relative to control
[29] = biological target: Mast/stem cell growth factor receptor Kit (Homo sapiens) (UniProt P10721); assay: Inhibition of KIT (unknown origin) at 100 nM in the presence of ATP by Kinome scan method relative to control
Mast/stem cell growth factor receptor Kit (Homo sapiens), sequence (P10721 whole entry): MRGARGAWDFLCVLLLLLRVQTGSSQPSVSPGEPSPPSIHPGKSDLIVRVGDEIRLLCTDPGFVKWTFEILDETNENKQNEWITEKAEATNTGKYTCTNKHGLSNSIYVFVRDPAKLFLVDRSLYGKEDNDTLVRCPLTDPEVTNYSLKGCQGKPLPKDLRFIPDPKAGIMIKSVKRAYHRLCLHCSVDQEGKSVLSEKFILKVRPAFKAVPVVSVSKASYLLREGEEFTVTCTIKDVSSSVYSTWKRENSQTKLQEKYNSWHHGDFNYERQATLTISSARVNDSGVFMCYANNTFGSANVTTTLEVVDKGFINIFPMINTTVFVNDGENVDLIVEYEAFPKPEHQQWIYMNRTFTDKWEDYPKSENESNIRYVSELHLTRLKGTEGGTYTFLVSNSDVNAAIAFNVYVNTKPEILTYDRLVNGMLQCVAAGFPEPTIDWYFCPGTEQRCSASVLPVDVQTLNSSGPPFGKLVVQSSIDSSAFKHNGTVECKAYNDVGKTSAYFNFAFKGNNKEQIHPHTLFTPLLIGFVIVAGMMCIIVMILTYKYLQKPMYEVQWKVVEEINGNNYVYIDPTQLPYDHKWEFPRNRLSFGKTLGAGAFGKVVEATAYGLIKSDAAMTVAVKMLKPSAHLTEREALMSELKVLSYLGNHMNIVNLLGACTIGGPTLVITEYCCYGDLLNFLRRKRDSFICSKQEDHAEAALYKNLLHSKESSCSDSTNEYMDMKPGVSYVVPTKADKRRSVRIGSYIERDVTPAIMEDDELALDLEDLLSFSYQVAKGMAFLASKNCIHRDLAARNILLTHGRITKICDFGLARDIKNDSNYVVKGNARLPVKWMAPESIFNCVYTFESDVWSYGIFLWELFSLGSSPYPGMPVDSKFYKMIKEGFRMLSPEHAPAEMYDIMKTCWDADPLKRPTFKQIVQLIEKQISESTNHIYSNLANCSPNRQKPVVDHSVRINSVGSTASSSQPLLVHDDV

[30] = biological target: Dual specificity protein kinase CLK1 (Homo sapiens) (UniProt P49759); assay: Inhibition of CLK (unknown origin) in human 184-hTERT cells assessed as induction in alternative splicing effect in S6K skipped exon incubated for 6 hrs by RT-PCR analysis; format: cell-based; conditions: dose 0.2-5 µM; outline: as §1
[31] = biological target: Dual specificity protein kinase CLK1 (Homo sapiens) (UniProt P49759); assay: Inhibition of CLK (unknown origin) in human 184-hTERT cells assessed as induction in alternative splicing effect in S6K canonical isoform incubated for 6 hrs by RT-PCR analysis; format: cell-based; conditions: dose 0.2-5 µM; outline: as §1

inhibition [1]: -10%
inhibition [2]: -3%
inhibition [3]: Dose-Dependent Effect
inhibition [4]: -5%
inhibition [8]: 2%
inhibition [9]: 16%
inhibition [11]: -2%
inhibition [12]: -3%
inhibition [13]: 6%
inhibition [14]: 3%
inhibition [15]: -8%
inhibition [16]: Dose-Dependent Effect
inhibition [18]: 8%
inhibition [20]: -3%
inhibition [21]: Dose-Dependent Effect
inhibition [24]: 1%
inhibition [27]: Dose-Dependent Effect
inhibition [28]: 5%
inhibition [29]: 11%
inhibition [30]: Dose-Dependent Effect
inhibition [31]: Dose-Dependent Effect
SMILES: CN1CCN(C(=O)C(C)(C)c2ccc(C(=O)Nc3cn4cc(-c5ccncc5)ccc4n3)cc2)CC1 [T3-CLK]
Activity [5]: 0.86%
Activity [6]: 46.7%
Activity [7]: 1.7%
Activity [10]: 1.5%
Activity [17]: 2.8%
Activity [19]: 45.5%
Activity [22]: 24%
Activity [23]: 3.11%
Activity [25]: 0.69%
Activity [26]: 34.8%
